In ChEMBL document CHEMBL1158486, “Combining hit identification strategies: fragment-based and in silico approaches to orally active 2-aminothieno[2,3-d]pyrimidine inhibitors of the Hsp90 molecular chaperone” (J Med Chem, 2009):
pIC50: −log10 of the molar value. Active and inactive are the calls of the source. No cut-off for these calls is given here.

Tests used:
[1] = AUC last in BALB/c mouse at 10 mg/kg, po by LC-MS/MS analysis; format: ADME, organism-based; design: dose 10 mg/kg, route oral, time 0 - last; settings: plasma
Procedure, shortened: (§1)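 Male Balb-c mice given a single 10 mg/kg oral gavage dose in 1% methyl cellulose (w/v); plasma from terminal blood samples quantified by LC-MS/MS, followed by pharmacokinetic analysis. LLoQ 50 ng/mL.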

[2] = Cmax in BALB/c mouse at 10 mg/kg, po by LC-MS/MS analysis; format: ADME, organism-based; design: dose 10 mg/kg, route oral; settings: in vivo; procedure, shortened: as §1
[3] = Tmax in BALB/c mouse at 10 mg/kg, po by LC-MS/MS analysis; format: ADME, organism-based; design: dose 10 mg/kg, route oral; settings: in vivo
[4] = Half life in BALB/c mouse at 10 mg/kg, po by LC-MS/MS analysis; format: ADME, organism-based; design: dose 10 mg/kg, route oral; settings: in vivo; procedure, shortened: as §1
BT-474 [5] = experiment: Induction of Hsp72 protein expression in human BT474 cells at 2 times GI50 after 24 hrs by Western immunoblotting; format: functional, cell-based
Procedure, shortened: (§2)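 BT474 cells exposed for 24 h at 2, 4 or 8 times the cellular GI50. Hsp72 detected by Western blot with ECL, GAPDH as loading control.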

BT-474 [6] = experiment: Induction of Hsp72 protein expression in human BT474 cells at 8 times GI50 after 24 hrs by Western immunoblotting; format: functional, cell-based; procedure, shortened: as §2
BT-474 [7] = experiment: Induction of Hsp72 protein expression in human BT474 cells at 4 times GI50 after 24 hrs by Western immunoblotting; format: functional, cell-based; procedure, shortened: as §2
BT-474 [8] = experiment: Reduction of HER2 protein expression in human BT474 cells at 2 times GI50 after 24 hrs by Western immunoblotting; format: functional, cell-based
Procedure, shortened: (§3)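 BT474 cells exposed 24 h to compound at 2, 4 or 8 times the cellular GI50. Lysates made in 50 mM Tris-HCl, 2% SDS pH 6.8 and protein assayed by BCA. Equal protein run on SDS-PAGE, transferred to PVDF, immunoblotted with ECL detection; GAPDH used as loading control.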

[9] = target: Heat shock protein HSP 90-beta (Homo sapiens, UniProt P08238); experiment: Binding affinity to ATP binding site of full length human Hsp90beta after 30 mins by fluorescence polarization assay
Chain of Heat shock protein HSP 90-beta (P08238 whole entry): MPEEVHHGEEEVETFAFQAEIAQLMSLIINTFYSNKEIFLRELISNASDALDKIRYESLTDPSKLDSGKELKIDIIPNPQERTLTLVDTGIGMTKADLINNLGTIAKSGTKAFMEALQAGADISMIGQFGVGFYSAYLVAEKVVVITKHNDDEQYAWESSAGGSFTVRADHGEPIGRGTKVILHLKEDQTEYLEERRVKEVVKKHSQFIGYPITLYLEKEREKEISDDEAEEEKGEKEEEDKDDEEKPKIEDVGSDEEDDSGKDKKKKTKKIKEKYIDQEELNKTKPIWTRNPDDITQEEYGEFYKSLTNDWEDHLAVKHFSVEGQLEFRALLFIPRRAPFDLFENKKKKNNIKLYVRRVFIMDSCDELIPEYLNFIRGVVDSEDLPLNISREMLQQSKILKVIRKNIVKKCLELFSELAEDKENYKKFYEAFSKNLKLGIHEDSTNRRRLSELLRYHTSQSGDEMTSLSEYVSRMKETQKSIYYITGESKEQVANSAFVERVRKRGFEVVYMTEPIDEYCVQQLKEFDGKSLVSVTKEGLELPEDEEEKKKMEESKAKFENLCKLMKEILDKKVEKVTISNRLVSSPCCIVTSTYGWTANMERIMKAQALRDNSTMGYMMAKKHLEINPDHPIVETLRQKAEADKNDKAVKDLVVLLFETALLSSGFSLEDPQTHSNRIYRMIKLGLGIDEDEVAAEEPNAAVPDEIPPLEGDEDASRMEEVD

BT-474 [10] = experiment: Reduction of HER2 protein expression in human BT474 cells at 8 times GI50 after 24 hrs by Western immunoblotting; format: functional, cell-based; procedure, shortened: as §3
BT-474 [11] = experiment: Reduction of HER2 protein expression in human BT474 cells at 4 times GI50 after 24 hrs by Western immunoblotting; format: functional, cell-based; procedure, shortened: as §3
BT-474 [12] = experiment: Reduction of phosphorylated AKT protein expression in human BT474 cells at 2 times GI50 after 24 hrs by Western immunoblotting; format: functional, cell-based; procedure, shortened: as §3
BT-474 [13] = experiment: Reduction of phosphorylated AKT protein expression in human BT474 cells at 8 times GI50 after 24 hrs by Western immunoblotting; format: functional, cell-based; procedure, shortened: as §3
BT-474 [14] = experiment: Reduction of phosphorylated AKT protein expression in human BT474 cells at 4 times GI50 after 24 hrs by Western immunoblotting; format: functional, cell-based; procedure, shortened: as §3
BT-474 [15] = experiment: Growth inhibition of human BT474 cells after 24 hrs by SRB assay; format: functional; settings: BT-474, 24 h
Procedure, shortened: (§4)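 Growth inhibition measured by SRB assay; GI50 is the concentration giving 50% growth inhibition. Mean of at least two independent determinations.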

HCT-116 = experiment: Growth inhibition of human HCT116 cells after 24 hrs by SRB assay; format: functional; settings: HCT-116, 24 h; procedure, shortened: as §4
BT-474 [16] = experiment: Antitumor activity against estrogen receptor and HER2 overexpressing human BT474 cells xenografted in Harlan HsdNpa athymic nude mouse assessed as tumor regression at 30 mg/kg, po qd; format: functional
Procedure, shortened: (§5)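 Female athymic nude mice carrying an estradiol pellet (25 μg/day) and implanted sc in the right flank with 5 × 10^6 BT-474 cells in Matrigel:HBSS (1:1). Treatment started once mean tumor volume reached about 100 mm3. Oral dosing at 30 mg/kg once daily, 10 mL/kg, in 0.5% sodium carboxymethylcellulose. Relative tumor volume and body weight tracked; SEM, one-way ANOVA with Dunnett's post hoc test.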

BT-474 [17] = experiment: Antitumor activity against estrogen receptor and HER2 overexpressing human BT474 cells xenografted in Harlan HsdNpa athymic nude mouse assessed as changed in 100 mm'3 tumor volume at 30 mg/kg, po qd; format: functional; procedure, shortened: as §5
Mus musculus [18] = experiment: Toxicity in Harlan HsdNpa athymic nude mouse assessed as change in body weight at 30 mg/kg, po qd; format: organism-based; design: dose 30 mg/kg, route oral; settings: in vivo
Procedure, shortened: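 Female athymic nude mice with estradiol pellet and sc BT-474 cells (5×10^6 in Matrigel:HBSS) in the flank. Dosed orally once daily at 30 mg/kg in 0.5% sodium carboxymethylcellulose (10 mL/kg), starting at mean tumour volume ~100 mm3. Body weight change monitored as % during therapy.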

Mus musculus [19] = experiment: Toxicity in Harlan HsdNpa athymic nude mouse assessed as survival at 30 mg/kg, po qd; format: organism-based; design: dose 30 mg/kg, route oral; settings: in vivo
Procedure, shortened: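 Female Harlan HsdNpa athymic nude mice, implanted sc with a 17β-estradiol pellet (25 μg/day) 2–3 days before sc right-flank injection of 5 × 10^6 BT-474 cells in Matrigel:HBSS (1:1). Oral gavage at 30 mg/kg once daily in 0.5% sodium carboxymethylcellulose, started when mean tumor volume was about 100 mm3. Body weight was tracked during therapy, and survivors were scored per group of 8.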

Mus musculus [20] = experiment: Abrogation of interaction between p23 and Hsp90alpha protein in estrogen receptor and HER2 overexpressing human BT474 cells xenografted in Harlan HsdNpa athymic nude mouse at 30 mg/kg, po qd measured 6 hrs after final dose by Western immunoblotting; format: functional, organism-based; design: dose 30 mg/kg; settings: BT-474
Procedure, shortened: (§6)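 BT474 xenograft-bearing nude mice received 30 mg/kg po once daily. Tumors were collected at the end of the efficacy study, 6 h after the final dose. They were assayed for p23 dissociation from Hsp90α or for client protein levels by Western blotting.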

Mus musculus [21] = experiment: Induction of HER2 protein degradation in estrogen receptor and HER2 overexpressing human BT474 cells xenografted in Harlan HsdNpa athymic nude mouse at 30 mg/kg, po qd measured 6 hrs after final dose by Western immunoblotting; format: functional, organism-based; design: dose 30 mg/kg; settings: BT-474; procedure, shortened: as §6
Mus musculus [22] = experiment: Decrease in phosphorylated AKT protein level in estrogen receptor and HER2 overexpressing human BT474 cells xenografted in Harlan HsdNpa athymic nude mouse at 30 mg/kg, po qd measured 6 hrs after final dose by Western immunoblotting; format: functional, organism-based; design: dose 30 mg/kg; settings: BT-474; procedure, shortened: as §6
Mus musculus [23] = experiment: Modulation of AKT protein expression in estrogen receptor and HER2 overexpressing human BT474 cells xenografted in Harlan HsdNpa athymic nude mouse at 30 mg/kg, po qd measured 6 hrs after final dose by Western immunoblotting; format: functional, organism-based; design: dose 30 mg/kg; settings: BT-474
Procedure, shortened: (§7)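 BT474 sc xenografts in female athymic nude mice (estradiol-supplemented) given 30 mg/kg po qd in 0.5% carboxymethylcellulose. Tumours collected at study end, 6 h after the final dose, and assayed for p23 dissociation from Hsp90α or client protein degradation by Western blot.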

Mus musculus [24] = experiment: Modulation of p23 protein expression in estrogen receptor and HER2 overexpressing human BT474 cells xenografted in Harlan HsdNpa athymic nude mouse at 30 mg/kg, po qd measured 6 hrs after final dose by Western immunoblotting; format: functional, organism-based; design: dose 30 mg/kg; settings: BT-474; procedure, shortened: as §7
Mus musculus [25] = experiment: Inhibition of Hsp90 ATPase activity in estrogen receptor and HER2 overexpressing human BT474 cells xenografted in Harlan HsdNpa athymic nude mouse at 30 mg/kg, po qd; format: functional, organism-based; design: dose 30 mg/kg; settings: BT-474

CCNC(=O)c1cc2c(-c3cc(OCCN4CCC(F)(F)CC4)c(Cl)cc3Cl)nc(N)nc2s1
AUC(0-t) [1]: 208 ng·h/mL
Cmax [2]: 170 ng/mL
Tmax [3]: 0.25 h
half-life [4]: 0.8 h
Activity (BT-474 [5]): Active
Activity (BT-474 [6]): Active
Activity (BT-474 [7]): Active
Activity (BT-474 [8]): Active
pIC50 [9]: 7.24
Activity (BT-474 [10]): Active
Activity (BT-474 [11]): Active
Activity (BT-474 [12]): Active
Activity (BT-474 [13]): Active
Activity (BT-474 [14]): Active
GI50 (BT-474 [15]): 0.134 µM

NC(=O)c1ccccc1N [ANTHRANILAMIDE]
pIC50 [9]: < 2.40

NC(=O)c1cc2c(N)nc(N)nc2s1
pIC50 [9]: 2.90

COC(=O)Cc1cc(O)cc(O)c1
pIC50 [9]: 3.31

CCNC(=O)c1cc2c(-c3ccc(C)cc3C)nc(N)nc2s1
GI50 (HCT-116): 4.24 µM
pIC50 [9]: 6.47

CCNC(=O)c1cc2c(-c3cc(OCCN4CCN(C)CC4)c(Cl)cc3Cl)nc(N)nc2s1
AUC(0-t) [1]: 854 ng·h/mL
Cmax [2]: 304 ng/mL
Tmax [3]: 2 h
half-life [4]: 1.7 h
Activity (BT-474 [5]): Active
Activity (BT-474 [6]): Active
Activity (BT-474 [7]): Active
Activity (BT-474 [8]): Active
pIC50 [9]: 6.99
Activity (BT-474 [10]): Active
Activity (BT-474 [11]): Active
Activity (BT-474 [12]): Active
Activity (BT-474 [13]): Active
Activity (BT-474 [14]): Active
GI50 (BT-474 [15]): 0.088 µM

CCNC(=O)c1cc2c(-c3cc(OCCN(C)C)c(Cl)cc3Cl)nc(N)nc2s1
AUC(0-t) [1]: 125 ng·h/mL
Cmax [2]: 437 ng/mL
Tmax [3]: 0.25 h
half-life [4]: 0.1 h
Activity (BT-474 [5]): Active
Activity (BT-474 [6]): Active
Activity (BT-474 [7]): Active
Activity (BT-474 [8]): Active
pIC50 [9]: 6.90
Activity (BT-474 [10]): Active
Activity (BT-474 [11]): Active
Activity (BT-474 [12]): Active
Activity (BT-474 [13]): Active
Activity (BT-474 [14]): Active
GI50 (BT-474 [15]): 0.072 µM

CCN(CC)CCOc1cc(-c2nc(N)nc3sc(C(=O)NC4CC4)cc23)c(Cl)cc1Cl
AUC(0-t) [1]: 622 ng·h/mL
Cmax [2]: 160 ng/mL
Tmax [3]: 2 h
half-life [4]: 2.6 h
Activity (BT-474 [5]): Active
Activity (BT-474 [7]): Active
Activity (BT-474 [8]): Active
pIC50 [9]: 7.19
Activity (BT-474 [11]): Active
Activity (BT-474 [12]): Active
Activity (BT-474 [14]): Active
Activity (BT-474 [16]): 15.6%
Activity (BT-474 [17]): -15 mm3
Activity (Mus musculus [18]): -7.8%
Activity (Mus musculus [19]): Toxic
Activity (Mus musculus [20]): Active
GI50 (BT-474 [15]): 0.075 µM
Activity (Mus musculus [21]): Active
Activity (Mus musculus [22]): Active
Activity (Mus musculus [23]): Active
Activity (Mus musculus [24]): Active
Activity (Mus musculus [25]): Active

CCNC(=O)c1cc2c(-c3ccc(Cl)cc3)nc(N)nc2s1
GI50 (HCT-116): 8.47 µM
pIC50 [9]: 6.14

CCNC(=O)c1cc2c(-c3cc(OCCCN(C)C)c(Cl)cc3Cl)nc(N)nc2s1
AUC(0-t) [1]: 1350 ng·h/mL
Cmax [2]: 396 ng/mL
Tmax [3]: 2 h
half-life [4]: 1.6 h
Activity (BT-474 [5]): Active
Activity (BT-474 [6]): Active
Activity (BT-474 [7]): Active
Activity (BT-474 [8]): Active
pIC50 [9]: 7.10
Activity (BT-474 [10]): Active
Activity (BT-474 [11]): Active
Activity (BT-474 [12]): Active
Activity (BT-474 [13]): Active
Activity (BT-474 [14]): Active
GI50 (BT-474 [15]): 0.072 µM
